Source: ChEMBL document CHEMBL4270671, “Pathway-Based Drug Repositioning for Cancers: Computational Prediction and Experimental Validation” (J Med Chem, 2018)
The source made the active and inactive calls. No cut-off for these calls is given here.

How the values were obtained:
Caco-2 [1] = assay: Reduction in viability of human Caco2 cells after 6 hrs by fluorescence assay; format: functional, cell-based
Procedure, shortened: (§1)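 A single multiplexed triplex kit read cell viability, cytotoxicity and apoptosis, with caspase-3/7 activity as the apoptosis marker. Compounds were tested over a range of concentrations on cancer lines and normal epithelial Het-1A cells, with DMSO as the vehicle control. Read-outs were compared against the DMSO wells.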

ASPC1 [2] = assay: Reduction in viability of human AsPC1 cells after 6 hrs by fluorescence assay; format: functional, cell-based; procedure, shortened: as §1
PC-3 [3] = assay: Reduction in viability of human PC3 cells after 6 hrs by fluorescence assay; format: functional, cell-based; procedure, shortened: as §1
HET-1A [4] = assay: Reduction in viability of human HET-1A cells after 6 hrs by fluorescence assay; format: cell-based; procedure, shortened: as §1
A549 [5] = assay: Reduction in viability of human A549 cells after 6 hrs by fluorescence assay; format: functional, cell-based; procedure, shortened: as §1
A549 [6] = assay: Induction of apoptosis in human A549 cells assessed as increase in caspase 3/7 activity after 6 hrs by caspase glo 3/7 assay; format: functional, cell-based; procedure, shortened: as §1
PC-3 [7] = assay: Induction of apoptosis in human PC3 cells assessed as increase in caspase 3/7 activity after 6 hrs by caspase glo 3/7 assay; format: functional, cell-based; procedure, shortened: as §1
Caco-2 [8] = assay: Induction of apoptosis in human Caco2 cells assessed as increase in caspase 3/7 activity after 6 hrs by caspase glo 3/7 assay; format: functional, cell-based; procedure, shortened: as §1
ASPC1 [9] = assay: Induction of apoptosis in human AsPC1 cells assessed as increase in caspase 3/7 activity after 6 hrs by caspase glo 3/7 assay; format: functional, cell-based; procedure, shortened: as §1
PC-3 [10] = assay: Cytotoxicity against human PC3 cells after 6 hrs by fluorescence assay; format: functional, cell-based; procedure, shortened: as §1
ASPC1 [11] = assay: Cytotoxicity against human AsPC1 cells after 6 hrs by fluorescence assay; format: functional, cell-based; procedure, shortened: as §1
HET-1A [12] = assay: Induction of apoptosis in human HET-1A cells assessed as increase in caspase 3/7 activity after 6 hrs by caspase glo 3/7 assay; format: cell-based; procedure, shortened: as §1
A549 [13] = assay: Cytotoxicity against human A549 cells after 6 hrs by fluorescence assay; format: functional, cell-based; procedure, shortened: as §1
Caco-2 [14] = assay: Cytotoxicity against human Caco2 cells after 6 hrs by fluorescence assay; format: functional, cell-based; procedure, shortened: as §1
HET-1A [15] = assay: Cytotoxicity against human HET-1A cells after 6 hrs by fluorescence assay; format: cell-based; procedure, shortened: as §1

SMILES | Activity (Caco-2 [1]) | Activity (ASPC1 [2]) | Activity (PC-3 [3]) | Activity (HET-1A [4]) | Activity (A549 [5]) | Activity (A549 [6]) | Activity (PC-3 [7]) | Activity (Caco-2 [8]) | Activity (ASPC1 [9]) | Activity (PC-3 [10]) | Activity (ASPC1 [11]) | Activity (HET-1A [12]) | Activity (A549 [13]) | Activity (Caco-2 [14]) | Activity (HET-1A [15])
CN1[C@@H]2CCC[C@H]1CC(NC(=O)c1nn(C)c3ccccc13)C2 (stereo partly specified) | inactive | inactive | inactive | Toxic | inactive |  |  |  |  |  |  |  |  |  | 
CC(=O)Oc1ccccc1C(=O)Nc1ncc([N+](=O)[O-])s1 |  |  |  |  |  | inactive | inactive | inactive | inactive |  |  |  |  |  | 
CC[C@H]1OC(=O)[C@H](C)[C@@H](O[C@H]2C[C@@](C)(OC)[C@@H](O)[C@H](C)O2)[C@H](C)[C@@H](O[C@@H]2O[C@H](C)C[C@H](N(C)C)[C@H]2O)[C@](C)(O)C[C@@H](C)[C@@H]2N[C@@H](COCCOC)O[C@H]([C@H]2C)[C@]1(C)O [DIRITHROMYCIN] | inactive | inactive | inactive | Toxic | inactive |  |  |  |  |  |  |  |  |  | 
COC(=O)C1=C(C)NC(C)=C(C(=O)OCCN(C)Cc2ccccc2)C1c1cccc([N+](=O)[O-])c1 (stereo unspecified) [NICARDIPINE] | Dose-dependent effect | Dose-dependent effect | Dose-dependent effect | Dose-dependent effect | Dose-dependent effect |  | Dose-dependent effect | Dose-dependent effect |  | Dose-dependent effect | Dose-dependent effect | Dose-dependent effect | Dose-dependent effect | Dose-dependent effect | Dose-dependent effect
O=C(Nc1ccc([N+](=O)[O-])cc1Cl)c1cc(Cl)ccc1O [NICLOSAMIDE] | Dose-dependent effect | Dose-dependent effect | Dose-dependent effect | Dose-dependent effect | Dose-dependent effect | Active | Dose-dependent effect | Active | Active |  |  |  |  |  | 
OC1(c2ccc(Cl)c(C(F)(F)F)c2)CCN(CCCC(c2ccc(F)cc2)c2ccc(F)cc2)CC1 [PENFLURIDOL] | Dose-dependent effect | Dose-dependent effect | Dose-dependent effect | Dose-dependent effect | Dose-dependent effect | Dose-dependent effect | Dose-dependent effect | Dose-dependent effect | Active | Dose-dependent effect | Dose-dependent effect | Dose-dependent effect | Dose-dependent effect | Dose-dependent effect | Dose-dependent effect
CN(C)CCCN1c2ccccc2Sc2ccccc21 [PROMAZINE] | Dose-dependent effect | Dose-dependent effect | Dose-dependent effect | Dose-dependent effect | Dose-dependent effect | Dose-dependent effect | Dose-dependent effect | Dose-dependent effect | Active | Dose-dependent effect | Dose-dependent effect | Dose-dependent effect | Dose-dependent effect | Dose-dependent effect | Dose-dependent effect
